CHOP inhibitor = CHOP inhibition in unfolded protein response | CHO-K1 CHOP-promoter luciferase, tunicamycin-induced, 15-18 h | 220,000 tested, 3.8% active | inhibition, % at 10 µM | AID 2732;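 active = compounds that reduced the stress-induced luciferase reporter signal by more than about 70% of percent inhibition, limit read from the data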;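 also: 0% = tunicamycin plus vehicle and 100% = wells without tunicamycin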
CHOP UPR activ = apoptotic UPR (CHOP) activation; CHO-CHOP luciferase reporter, luminescence; percent of tunicamycin response over DMSO baseline; activation, % at 10 µM; 330,000 tested, 0.34% active; AID 449763;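 active = at 10 µM dose, activation of 40% or more, normalized to positive control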;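 also: 100% = tunicamycin at 10 µg/mL and 0% = DMSO alone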
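System: CHO CHOP reporter cells. Amount: 500 cells per well. Buffer or medium: F12 medium, 10% FBS. Compound dosing: one dose, 10 µM in 0.5% DMSO. Incubation: 6 h compound exposure at 37 °C after overnight seeding. Technique: Steady-Glo luciferase luminescence. Benchmarks: tunicamycin and DMSO controls.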
UPR XBP1 act = activators of adaptive arm of unfolded protein response (XBP1) | CHO-XBP1 luciferase reporter, IRE1-XBP1 UPR activation, luminescence; percent of tunicamycin response, DMSO as zero | activation, % at 20 µM | 330,000 tested, 0.33% active;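 active = versus positive control, 20 µM dose yields 30% or more activation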;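 also: 100% = tunicamycin at 10 µg/mL and 0% = DMSO only wells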
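Material – CHO cell line with stable XBP1 luciferase reporter · Buffer or medium – F12 plus 10% FBS · Compound – single point, 20 µM final compound, 1% DMSO · Schedule – 16-18 h cell attachment at 37 °C, then 6 h compound exposure · Signal – Steady-Glo luminescence read · Benchmarks – high control tunicamycin 10 µg/mL final, low control DMSO vehicle only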
TLR4 MyD88 comp = blocks binding of human TLR4 to MyD88; inhibition, % at 8.4 µM; O00206+Q99836; HeLa CL3-4 TLR4/MyD88 BLA complementation, FRET ratio; 200,000 tested, 0.18% active; in the data active = inhibition above about 25%;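 also: 0% = vehicle and 100% = reference inhibitor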
NOD2-RIPK2 inh = NOD2-RIPK2 protein interaction inhibition; CHO BLA complementation NOD2-RIPK2, CCF4 ratio; inhibition, % at 4.98 µM; 360,000 tested, 0.38% active; in the data active = inhibition above about 21%;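 also: 0% = vehicle only and 100% = reference blocker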
TLR9-MyD88 block = blocks human TLR9 binding to MyD88 | 340,000 tested, 0.21% active | CHO BLA complementation TLR9-MyD88, CCF4 FRET ratio | Q9NR96+Q99836 | inhibition, % at 4.98 µM;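 active = inhibition above the mean over all tested compounds plus 3 SD, cut at about 21% in these data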;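 also: 0% = DMSO only wells and 100% = clavulanate BLA inhibitor control wells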
Target sequence (Q99836 whole entry, looked up): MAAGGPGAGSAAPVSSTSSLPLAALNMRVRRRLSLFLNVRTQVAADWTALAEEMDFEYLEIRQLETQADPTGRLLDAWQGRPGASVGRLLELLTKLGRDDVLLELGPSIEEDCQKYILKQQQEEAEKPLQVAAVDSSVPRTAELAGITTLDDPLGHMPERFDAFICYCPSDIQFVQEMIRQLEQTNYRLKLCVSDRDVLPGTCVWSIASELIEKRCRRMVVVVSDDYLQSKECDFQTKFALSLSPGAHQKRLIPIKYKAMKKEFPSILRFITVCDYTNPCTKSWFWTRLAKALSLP
Target sequence (Q9NR96 whole entry, looked up): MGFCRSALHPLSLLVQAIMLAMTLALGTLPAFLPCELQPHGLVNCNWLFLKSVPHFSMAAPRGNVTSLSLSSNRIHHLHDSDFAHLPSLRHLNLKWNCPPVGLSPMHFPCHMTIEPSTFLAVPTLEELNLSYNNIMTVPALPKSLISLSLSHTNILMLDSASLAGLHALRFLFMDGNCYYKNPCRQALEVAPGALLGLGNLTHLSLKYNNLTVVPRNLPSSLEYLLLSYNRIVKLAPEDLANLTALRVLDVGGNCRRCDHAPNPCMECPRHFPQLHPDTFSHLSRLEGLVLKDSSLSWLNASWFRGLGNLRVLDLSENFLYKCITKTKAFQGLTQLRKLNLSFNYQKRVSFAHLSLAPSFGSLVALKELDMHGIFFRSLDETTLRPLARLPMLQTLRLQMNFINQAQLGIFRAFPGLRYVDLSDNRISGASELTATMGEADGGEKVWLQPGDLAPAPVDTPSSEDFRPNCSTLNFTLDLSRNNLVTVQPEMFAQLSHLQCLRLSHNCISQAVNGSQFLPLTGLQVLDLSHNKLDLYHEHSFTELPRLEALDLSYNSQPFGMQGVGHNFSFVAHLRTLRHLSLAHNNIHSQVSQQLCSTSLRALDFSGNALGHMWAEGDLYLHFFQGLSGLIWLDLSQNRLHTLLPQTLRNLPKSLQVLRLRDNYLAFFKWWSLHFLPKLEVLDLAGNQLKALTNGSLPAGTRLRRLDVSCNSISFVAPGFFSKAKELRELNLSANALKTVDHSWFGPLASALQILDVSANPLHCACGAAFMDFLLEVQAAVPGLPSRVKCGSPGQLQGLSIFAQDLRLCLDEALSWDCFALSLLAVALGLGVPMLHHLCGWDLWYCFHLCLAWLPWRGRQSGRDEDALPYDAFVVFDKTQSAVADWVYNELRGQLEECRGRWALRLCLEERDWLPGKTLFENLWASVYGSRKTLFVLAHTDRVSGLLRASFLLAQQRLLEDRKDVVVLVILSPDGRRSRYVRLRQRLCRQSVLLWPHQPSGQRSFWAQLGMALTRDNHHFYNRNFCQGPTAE
TLR4-MyD88 conf = TLR4-MyD88 interaction inhibition confirmed. 350 tested, 50% active. HeLa CL3-4 BLA complementation, CCF4 FRET ratio. AID 941. shares compounds with TLR4 MyD88 comp. inhibition, % at 8.4 µM;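 active = mean inhibition across three repeat runs above about 25% carried over from the earlier screen, limit read from the data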;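 also: plate controls were DMSO only for no effect and clavulanic acid blocking BLA at full dose for full effect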
BLA inhibitor ct = counter-screen for TLR4-MyD88 inhibitors: beta-lactamase reporter inhibitors; shares compounds with TLR4 MyD88 comp; HeLa BLA reporter, CCF4 FRET ratio; AID 1237; inhibition, % at 8.4 µM; 350 tested, 63% active;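 active = mean inhibition over three repeats above about 26% taken from the earlier screen, limit read from the data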;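 also: HeLa cells stably expressing beta-lactamase reporter as counterscreen for TLR4-MyD88 inhibitors; 0% = DMSO and 100% = clavulanic acid full inhibition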
CHOP inh conf = confirmation of CHOP induction inhibitors; AID 504437; 2,100 tested, 45% active; shares compounds with CHOP inhibitor; CHO-CHOP promoter luciferase reporter, tunicamycin-induced, luminescence; inhibition, % at 10 µM;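 active = mean of three repeat readings of reporter signal inhibition above a set limit, cut at about 70% in these data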;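 also: 0% = tunicamycin plus vehicle and 100% = wells lacking tunicamycin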
TLR9-MyD88 cf = confirmation of human TLR9-MyD88 binding inhibitors; shares compounds with TLR9-MyD88 block; CHO TLR9/MyD88 BLA complementation, CCF4 FRET ratio; inhibition, % at 4.98 µM; 680 tested, 51% active; AID 540250;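 active = mean inhibition across three repeats above about 21% taken from the earlier screen, limit read from the data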;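 also: blue over green emission ratio reports constitutive TLR9 MyD88 association via BLA complementation; 0% = DMSO vehicle wells and 100% = clavulanate BLA inhibitor wells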
BLA counter-1 = beta-lactamase reporter inhibition, counter-screen artifact; shares compounds with TLR9-MyD88 block; CHO-BLA cells, CCF4 FRET ratio, BLA reporter; inhibition, % at 4.98 µM; 680 tested, 7% active;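 active = mean inhibition above a 50% cutoff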;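 also: counterscreen of TLR9-MyD88 hits on CMV-driven BLA in CHO-K1 cells; 0% = DMSO alone and 100% = clavulanate blocking BLA; higher means less blue over green ratio so more BLA blockade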
TLR9 CHO tox = counter-screen for TLR9-MyD88 inhibitors: cytotoxicity in CHO cells | 680 tested, 39% active | inhibition, % at 4.98 µM | shares compounds with TLR9-MyD88 block | luminescence; in the data active = inhibition above about 11%
NOD2-RIPK2 conf = confirmation of human NOD2-RIPK2 interaction inhibitors; shares compounds with NOD2-RIPK2 inh; CHO cells, NOD2-RIPK2 BLA complementation, CCF4 FRET; inhibition, % at 4.98 µM; 1,200 tested, 70% active; AID 624370;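 active = mean inhibition across replicates above a set limit taken from the earlier primary screen, cut at about 21% in these data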;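 also: 0% = DMSO-only wells and the high end = clavulanate BLA-blocked wells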
BLA counter-2 = hits BLA reporter in NOD2-RIPK2 inhibitor counterscreen. shares compounds with NOD2-RIPK2 inh. CHO BLA reporter, CCF4 FRET ratio. inhibition, % at 4.98 µM. 1,200 tested, 57% active. AID 624371;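 active = mean inhibition above the low-control mean inhibition plus three low-control SD, cut at about 11% in these data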;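 also: 0% = DMSO only wells and 100% = clavulanate high control wells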
An asterisk follows results filed as active; / = no result given. This is one part of a sample in which hits are shown more often than they occur.

SMILES	CHOP inhibitor	CHOP UPR activ	UPR XBP1 act	TLR4 MyD88 comp	NOD2-RIPK2 inh	TLR9-MyD88 block	others
COc1cccc(CN2CCN(c3ccc(F)cc3)CC2)c1OC	/	/	/	/	-7	-17
C=CCc1cc(C=C2C(=O)N(C)C(=O)N(C)C2=O)cc(OCC)c1OCc1ccccc1	89*	0	-3	-16	-4	0
N=C(N)c1c(O)n(C2CCCCC2)c(=O)n(C2CCCCC2)c1=O	108*	0	7	0	9	21	CHOP inh conf=73*
O=c1c(C=NCc2cccs2)c(O)n(C2CCCCC2)c(=O)n1C1CCCCC1	25	-3	-2	5	-20	1
O=C1NC(=O)C(=Cc2ccc(SC3CCCCC3)o2)C(=O)N1	108*	2	1	10	-9	14	CHOP inh conf=55
COC(=O)C1=C(c2ccc(OC(F)(F)F)cc2)C[C@@H]2CC[C@H]1N2C(=O)N1CCOCC1	/	0	0	/	-1	-3
COc1ccc(CN2CCN(c3ccccc3)CC2)c(C)c1C	80*	1	2	4	8	-11
COC(=O)C[C@]1(C(=O)OC)CN(C#N)N(c2ccc(Cl)cc2)C12c1ccccc1-c1ccccc12	/	-10	-7	4	55*	7	CHOP inh conf=129*
Cc1cc2c(C(F)(F)F)cc(=O)oc2c2c1NCCC2	56	2	-1	31*	20	15	TLR4-MyD88 conf=54*;BLA inhibitor ct=55*
NC(Cc1ccccc1)c1nn[nH]n1 (configuration not stated)	/	/	/	/	-6	-5
CCCCCn1c(=O)c(C(=O)Nc2ccccn2)c(O)c2ccccc21	/	15	-2	/	-4	1
FC(F)(F)Oc1ccc(NC2=NCCCS2)cc1	/	4	4	/	-8	-6
COC(=O)[C@]12OC[C@]34C([C@@H](O)[C@@H]1O)[C@]1(C)CC(=O)C(O)=C(C)[C@@H]1C[C@H]3OC(=O)[C@H](O)[C@@H]24 (some centres not stated)	104*	-5	-4	/	26*	-6	CHOP inh conf=108*
CC1(C)OC(c2ccccc2)=C/C(=C/C=C2C(=O)NC(=S)NC2=O)O1	52	0	-1	67*	/	/	TLR4-MyD88 conf=63*;BLA inhibitor ct=90*
O=C(Nc1ccc(F)cc1)N1Cc2ccccc2-n2nncc2C1	/	/	/	/	-9	-2
O=c1cc(C(F)(F)F)c2cc3c4c(c2o1)CCCN4CCC3	93*	0	-1	54*	68*	46*	TLR4-MyD88 conf=49*;BLA inhibitor ct=81*;TLR9-MyD88 cf=51*;BLA counter-1=55*;TLR9 CHO tox=-1;NOD2-RIPK2 conf=63*;BLA counter-2=76*
CCCC(C)C1C(C#N)=C(N)Oc2c1c(=O)oc1ccccc21 (configuration not stated)	76*	2	-2	3	0	-12
CN(C(=O)Oc1cccc2ccccc12)C1C=CCC1 (configuration not stated)	/	/	/	/	-1	-7
C[C@]12CCC3C(CC[C@H]4C[C@H](O)CC[C@]34C)C1C[C@@H](O)[C@H]2O (some centres not stated)	/	/	/	/	-5	/
C=CCc1cc(C=C2C(=O)NC(=O)NC2=O)cc(OC)c1OCc1ccc(C(=O)O)cc1	1	0	-6	7	5	8
CC[C@@H]1C=CC=CC[C@H](C)[C@@H](O)[C@@H](C)C(=O)[C@H](C)[C@@H](O)[C@H](C)C(=O)[C@H](C)[C@@H](O)[C@H](C)C=CC(=O)O[C@H]2[C@@H](C)[C@@H](CC1)O[C@@]1(CC[C@@H](C)[C@@H](C[C@H](C)O)O1)[C@@H]2C	/	7	16	/	/	/
Cc1ccc(N2C(=O)CC(=O)NC2=O)cc1Cl	/	0	-5	/	-5	-13
Cc1[nH]c2ccccc2c1C(=O)C(=O)N1CC2CC(C1)c1cccc(=O)n1C2 (configuration not stated)	-5	1	2	-3	6	4
Cc1cc(O)c(CN2CCN(c3ccccc3)CC2)cc1C	82*	0	-4	4	6	-5
CN[C@H]1C[C@H]2O[C@@](C)([C@H]1OC)n1c3ccccc3c3c4c(c5c6ccccc6n2c5c31)C(=O)NC4	108*	-6	-11	8	/	/	CHOP inh conf=121*
SMILES	CHOP inhibitor	CHOP UPR activ	UPR XBP1 act	TLR4 MyD88 comp	NOD2-RIPK2 inh	TLR9-MyD88 block	others
O=C1NC(=O)C(=Cc2ccc(-c3cc(Cl)ccc3[N+](=O)[O-])o2)C(=O)N1	105*	/	/	1	7	3	CHOP inh conf=-60
CC(C)c1ccccc1NC1=NCCCS1	/	1	-1	/	1	3
CCCCN1C(=O)/C(=C/C=C/c2ccco2)C(=O)NC1=S	-30	/	/	0	8	2
CCOC(=O)[C@]12Cc3cc(Cl)ccc3[C@H]1N(CC(=O)OC)C(=O)c1ccccc12	/	/	/	/	19	/
Cc1cc(C)cc(N2C(=O)NC(=O)/C(=C\C=C\c3ccco3)C2=O)c1	107*	/	/	2	4	-2	CHOP inh conf=-16
CCN1C(=O)C(=Cc2ccc(C)s2)C(=O)N(CC)C1=S	106*	9	9	4	-3	7	CHOP inh conf=-23
Cc1ccc(NP(=O)(Oc2ccccc2F)Oc2ccccc2F)cc1	98*	0	-2	-3	0	-9	CHOP inh conf=101*
COc1ccc(OC)c(CN2CCN(C(=O)Cc3ccccc3)CC2)c1	/	2	3	/	2	-1

From PubChem
